Laboratory results taken from ChEMBL document CHEMBL1938284, “Synthesis and biological activity of novel organoselenium derivatives targeting multiple kinases and capable of inhibiting cancer progression to metastases” (Eur J Med Chem, 2012).
Calls of active or inactive are those of the source. The rule behind the calls is not given here.

Columns and labels:
[1] = biological target: Platelet-derived growth factor receptor beta (Homo sapiens) (UniProt P09619); assay: Inhibition of PDGFRbeta at 1 uM
Platelet-derived growth factor receptor beta (Homo sapiens), sequence (P09619 whole entry): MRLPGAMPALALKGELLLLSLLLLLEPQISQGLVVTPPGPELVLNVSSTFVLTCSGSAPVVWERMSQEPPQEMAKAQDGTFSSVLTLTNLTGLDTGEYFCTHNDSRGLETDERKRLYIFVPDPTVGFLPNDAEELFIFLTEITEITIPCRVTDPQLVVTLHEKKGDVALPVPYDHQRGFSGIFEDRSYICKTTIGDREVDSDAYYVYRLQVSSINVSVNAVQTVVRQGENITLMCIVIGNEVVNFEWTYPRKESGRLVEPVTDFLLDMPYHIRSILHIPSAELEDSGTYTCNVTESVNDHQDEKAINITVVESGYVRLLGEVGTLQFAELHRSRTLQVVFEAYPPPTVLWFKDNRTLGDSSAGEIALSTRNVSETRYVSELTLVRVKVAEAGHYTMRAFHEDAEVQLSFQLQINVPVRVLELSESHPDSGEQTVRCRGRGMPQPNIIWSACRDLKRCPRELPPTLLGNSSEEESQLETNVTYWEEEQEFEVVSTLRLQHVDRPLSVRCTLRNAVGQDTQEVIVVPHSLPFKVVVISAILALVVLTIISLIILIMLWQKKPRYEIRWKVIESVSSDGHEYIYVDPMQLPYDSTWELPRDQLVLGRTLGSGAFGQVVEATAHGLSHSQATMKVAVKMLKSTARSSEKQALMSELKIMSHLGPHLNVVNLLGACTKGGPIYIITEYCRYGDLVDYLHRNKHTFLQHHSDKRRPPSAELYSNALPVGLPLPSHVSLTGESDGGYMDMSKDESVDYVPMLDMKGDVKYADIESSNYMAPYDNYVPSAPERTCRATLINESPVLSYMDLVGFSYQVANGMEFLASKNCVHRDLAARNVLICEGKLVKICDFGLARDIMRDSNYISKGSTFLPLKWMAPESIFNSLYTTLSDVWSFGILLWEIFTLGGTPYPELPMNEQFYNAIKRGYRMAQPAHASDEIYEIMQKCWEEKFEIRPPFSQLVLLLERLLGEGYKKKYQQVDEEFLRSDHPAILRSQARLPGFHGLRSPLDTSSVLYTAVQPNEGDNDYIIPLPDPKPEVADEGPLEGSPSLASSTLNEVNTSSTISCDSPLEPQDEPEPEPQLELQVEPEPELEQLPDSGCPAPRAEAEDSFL

[2] = biological target: RAC-alpha serine/threonine-protein kinase (Homo sapiens, UniProt P31749); assay: Inhibition of AKT-1 at 1 uM
[3] = biological target: T1, Serine/threonine-protein kinase Sgk3 (Homo sapiens) (UniProt Q96BR1); assay: Inhibition of SGK3 at 1 uM
T1 sequence (whole entry): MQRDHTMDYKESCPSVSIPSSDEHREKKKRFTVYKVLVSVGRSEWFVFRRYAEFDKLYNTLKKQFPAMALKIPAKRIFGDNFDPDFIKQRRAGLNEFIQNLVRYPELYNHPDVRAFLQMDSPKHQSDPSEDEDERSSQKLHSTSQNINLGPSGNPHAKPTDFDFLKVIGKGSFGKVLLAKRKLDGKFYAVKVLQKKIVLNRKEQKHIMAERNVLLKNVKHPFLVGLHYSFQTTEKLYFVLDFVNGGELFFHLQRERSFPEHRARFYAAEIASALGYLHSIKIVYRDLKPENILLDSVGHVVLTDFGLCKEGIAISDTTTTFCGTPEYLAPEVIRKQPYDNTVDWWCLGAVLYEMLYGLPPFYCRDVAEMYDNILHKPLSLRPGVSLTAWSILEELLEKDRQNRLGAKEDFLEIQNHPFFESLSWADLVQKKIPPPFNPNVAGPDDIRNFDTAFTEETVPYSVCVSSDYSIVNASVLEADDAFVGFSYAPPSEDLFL

MDA-MB-231 = assay: Inhibition of free radical generation in human MDA231 cells by CM-H2DCFDA based fluorometric analysis; assay type: functional, cell-based
[4] = […] in human MDA231 cells assessed as inhibition of cell migration at 10 uM after 12 to 24 hrs by wound healing migration assay relative to control; assay type: functional; settings: MDA-MB-231
Summary of the method: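 MDA-231 cells grown on coverslips for 24 h, wounded by scraping with a micropipette tip, washed, then incubated in fresh medium at 37 °C with or without compound (10 μM final). Wound areas photographed at 12 and 24 h, remaining area measured, DMSO control set to 0% inhibition. Mean ± SD of five independent experiments.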

[5] = biological target: Hepatocyte growth factor receptor (Homo sapiens) (UniProt P08581); assay: Inhibition of MET at 1 uM
Hepatocyte growth factor receptor (Homo sapiens), sequence (P08581 whole entry): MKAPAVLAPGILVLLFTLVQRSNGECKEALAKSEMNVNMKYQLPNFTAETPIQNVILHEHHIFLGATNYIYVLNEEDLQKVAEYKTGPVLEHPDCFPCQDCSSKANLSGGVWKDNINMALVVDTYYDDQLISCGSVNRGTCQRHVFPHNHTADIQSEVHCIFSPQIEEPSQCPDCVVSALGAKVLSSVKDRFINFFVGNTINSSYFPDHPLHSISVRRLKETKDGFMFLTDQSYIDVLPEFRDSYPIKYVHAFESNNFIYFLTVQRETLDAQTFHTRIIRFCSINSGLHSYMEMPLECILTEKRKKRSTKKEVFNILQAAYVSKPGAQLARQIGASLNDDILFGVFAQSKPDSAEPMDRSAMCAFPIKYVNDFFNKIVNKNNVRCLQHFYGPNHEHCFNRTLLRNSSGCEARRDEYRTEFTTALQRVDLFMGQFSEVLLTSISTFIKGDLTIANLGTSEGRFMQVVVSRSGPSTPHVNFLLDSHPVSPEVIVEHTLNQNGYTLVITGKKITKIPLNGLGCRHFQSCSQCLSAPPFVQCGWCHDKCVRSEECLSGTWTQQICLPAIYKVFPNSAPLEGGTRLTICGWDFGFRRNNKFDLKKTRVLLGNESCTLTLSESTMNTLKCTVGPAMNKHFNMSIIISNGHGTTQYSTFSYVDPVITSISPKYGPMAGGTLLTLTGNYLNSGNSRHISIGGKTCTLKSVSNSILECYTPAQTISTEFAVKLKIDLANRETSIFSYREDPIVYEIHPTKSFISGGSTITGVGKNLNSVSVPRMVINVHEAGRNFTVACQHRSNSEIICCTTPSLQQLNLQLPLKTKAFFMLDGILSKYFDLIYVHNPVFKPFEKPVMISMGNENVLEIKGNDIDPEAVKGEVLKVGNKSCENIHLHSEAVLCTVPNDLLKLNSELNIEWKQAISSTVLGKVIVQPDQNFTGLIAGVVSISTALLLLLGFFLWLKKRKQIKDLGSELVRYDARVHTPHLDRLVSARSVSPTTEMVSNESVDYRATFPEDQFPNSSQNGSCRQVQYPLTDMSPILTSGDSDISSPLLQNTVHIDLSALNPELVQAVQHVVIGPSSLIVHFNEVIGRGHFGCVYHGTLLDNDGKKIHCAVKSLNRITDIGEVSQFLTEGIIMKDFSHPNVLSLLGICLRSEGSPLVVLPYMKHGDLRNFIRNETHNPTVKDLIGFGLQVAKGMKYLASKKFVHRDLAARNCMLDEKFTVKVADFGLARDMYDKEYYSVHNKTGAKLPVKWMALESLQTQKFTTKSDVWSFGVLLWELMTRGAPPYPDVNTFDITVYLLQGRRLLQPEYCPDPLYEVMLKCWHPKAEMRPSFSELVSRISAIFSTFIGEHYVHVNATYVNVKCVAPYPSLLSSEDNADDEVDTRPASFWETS

[6] = biological target: Aurora kinase B (Homo sapiens) (UniProt Q96GD4); assay: Inhibition of Aurora B at 1 uM
Aurora kinase B (Homo sapiens), sequence (Q96GD4 whole entry): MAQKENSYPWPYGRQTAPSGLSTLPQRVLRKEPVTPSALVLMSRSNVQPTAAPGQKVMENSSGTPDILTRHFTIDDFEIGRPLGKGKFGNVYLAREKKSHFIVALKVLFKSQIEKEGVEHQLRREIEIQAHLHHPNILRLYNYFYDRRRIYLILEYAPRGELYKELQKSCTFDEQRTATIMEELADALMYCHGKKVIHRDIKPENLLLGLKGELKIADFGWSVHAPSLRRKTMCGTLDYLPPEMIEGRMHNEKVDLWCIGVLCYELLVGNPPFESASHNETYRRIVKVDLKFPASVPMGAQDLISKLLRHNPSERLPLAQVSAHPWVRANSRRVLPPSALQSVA

[7] = biological target: Cyclin-dependent kinase 1/cyclin B1 (Homo sapiens) (UniProt P06493+P14635); assay: Inhibition of CDK1/cyclin B at 1 uM; assay type: protein-complex assay
[8] = biological target: Tyrosine-protein kinase Fyn (Homo sapiens) (UniProt P06241); assay: Inhibition of FYN at 1 uM
[9] = biological target: Epithelial discoidin domain-containing receptor 1 (Homo sapiens) (UniProt Q08345); assay: Inhibition of DDR1 at 1 uM
[10] = biological target: Proto-oncogene tyrosine-protein kinase Src (Homo sapiens) (UniProt P12931); assay: Inhibition of SRC at 1 uM
[11] = biological target: Tyrosine-protein kinase Yes (Homo sapiens) (UniProt P07947); assay: Inhibition of YES1 at 1 uM
Tyrosine-protein kinase Yes (Homo sapiens), sequence (P07947 2-543 limits assumed): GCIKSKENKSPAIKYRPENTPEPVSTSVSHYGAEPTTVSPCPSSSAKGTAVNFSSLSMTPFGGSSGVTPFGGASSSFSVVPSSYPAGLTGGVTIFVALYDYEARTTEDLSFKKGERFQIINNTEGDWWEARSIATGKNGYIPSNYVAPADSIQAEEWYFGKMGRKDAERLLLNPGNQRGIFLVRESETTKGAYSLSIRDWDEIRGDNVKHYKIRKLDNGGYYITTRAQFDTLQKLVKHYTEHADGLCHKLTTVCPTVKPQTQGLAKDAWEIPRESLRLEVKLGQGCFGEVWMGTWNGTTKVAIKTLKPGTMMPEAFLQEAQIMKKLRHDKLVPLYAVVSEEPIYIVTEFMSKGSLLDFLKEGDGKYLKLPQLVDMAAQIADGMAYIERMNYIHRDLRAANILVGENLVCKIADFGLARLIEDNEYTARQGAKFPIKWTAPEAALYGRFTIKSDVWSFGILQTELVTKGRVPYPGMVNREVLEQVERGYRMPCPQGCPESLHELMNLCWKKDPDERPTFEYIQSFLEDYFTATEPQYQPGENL

[12] = biological target: BDNF/NT-3 growth factors receptor (Homo sapiens) (UniProt Q16620); assay: Inhibition of TRKB at 1 uM
[13] = Antiinvasive activity in human MDA231 cells at 10 uM after 48 hrs by Matrigel matrix assay; assay type: functional, MDA-MB-231
Summary of the method: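 Serum-starved MDA-231 cells (30,000) placed with or without compound (10 μM) in the upper compartment of 8-µm Matrigel-coated Boyden chambers. Lower compartment held DMEM 0.2% BSA with 10% serum. Invasion ran 48 h, then invaded cells were fixed, stained and counted under a 40× objective. DMSO normalized to 0% inhibition. Mean ± SD, five experiments.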

[14] = biological target: Serine/threonine-protein kinase pim-1 (Homo sapiens) (UniProt P11309); assay: Inhibition of PIM1 at 1 uM
Serine/threonine-protein kinase pim-1 (Homo sapiens), sequence (P11309 whole entry, looked up): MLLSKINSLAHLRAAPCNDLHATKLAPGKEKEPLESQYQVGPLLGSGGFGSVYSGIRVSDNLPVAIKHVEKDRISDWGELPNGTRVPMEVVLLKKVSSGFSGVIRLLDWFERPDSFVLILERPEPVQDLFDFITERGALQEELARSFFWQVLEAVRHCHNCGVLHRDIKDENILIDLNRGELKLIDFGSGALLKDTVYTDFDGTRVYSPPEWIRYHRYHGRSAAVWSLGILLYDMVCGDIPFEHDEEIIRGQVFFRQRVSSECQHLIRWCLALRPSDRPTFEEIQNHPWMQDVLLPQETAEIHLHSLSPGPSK

[15] = biological target: Tyrosine-protein kinase SYK (Homo sapiens) (UniProt P43405); assay: Inhibition of SYK at 1 uM
[16] = biological target: Fibroblast growth factor receptor 1 (Homo sapiens) (UniProt P11362); assay: Inhibition of FGFR1 at 1 uM
[17] = biological target: Vascular endothelial growth factor receptor 2 (Homo sapiens) (UniProt P35968); assay: Inhibition of VEGFR2 at 1 uM
Vascular endothelial growth factor receptor 2 (Homo sapiens), sequence (P35968 whole entry): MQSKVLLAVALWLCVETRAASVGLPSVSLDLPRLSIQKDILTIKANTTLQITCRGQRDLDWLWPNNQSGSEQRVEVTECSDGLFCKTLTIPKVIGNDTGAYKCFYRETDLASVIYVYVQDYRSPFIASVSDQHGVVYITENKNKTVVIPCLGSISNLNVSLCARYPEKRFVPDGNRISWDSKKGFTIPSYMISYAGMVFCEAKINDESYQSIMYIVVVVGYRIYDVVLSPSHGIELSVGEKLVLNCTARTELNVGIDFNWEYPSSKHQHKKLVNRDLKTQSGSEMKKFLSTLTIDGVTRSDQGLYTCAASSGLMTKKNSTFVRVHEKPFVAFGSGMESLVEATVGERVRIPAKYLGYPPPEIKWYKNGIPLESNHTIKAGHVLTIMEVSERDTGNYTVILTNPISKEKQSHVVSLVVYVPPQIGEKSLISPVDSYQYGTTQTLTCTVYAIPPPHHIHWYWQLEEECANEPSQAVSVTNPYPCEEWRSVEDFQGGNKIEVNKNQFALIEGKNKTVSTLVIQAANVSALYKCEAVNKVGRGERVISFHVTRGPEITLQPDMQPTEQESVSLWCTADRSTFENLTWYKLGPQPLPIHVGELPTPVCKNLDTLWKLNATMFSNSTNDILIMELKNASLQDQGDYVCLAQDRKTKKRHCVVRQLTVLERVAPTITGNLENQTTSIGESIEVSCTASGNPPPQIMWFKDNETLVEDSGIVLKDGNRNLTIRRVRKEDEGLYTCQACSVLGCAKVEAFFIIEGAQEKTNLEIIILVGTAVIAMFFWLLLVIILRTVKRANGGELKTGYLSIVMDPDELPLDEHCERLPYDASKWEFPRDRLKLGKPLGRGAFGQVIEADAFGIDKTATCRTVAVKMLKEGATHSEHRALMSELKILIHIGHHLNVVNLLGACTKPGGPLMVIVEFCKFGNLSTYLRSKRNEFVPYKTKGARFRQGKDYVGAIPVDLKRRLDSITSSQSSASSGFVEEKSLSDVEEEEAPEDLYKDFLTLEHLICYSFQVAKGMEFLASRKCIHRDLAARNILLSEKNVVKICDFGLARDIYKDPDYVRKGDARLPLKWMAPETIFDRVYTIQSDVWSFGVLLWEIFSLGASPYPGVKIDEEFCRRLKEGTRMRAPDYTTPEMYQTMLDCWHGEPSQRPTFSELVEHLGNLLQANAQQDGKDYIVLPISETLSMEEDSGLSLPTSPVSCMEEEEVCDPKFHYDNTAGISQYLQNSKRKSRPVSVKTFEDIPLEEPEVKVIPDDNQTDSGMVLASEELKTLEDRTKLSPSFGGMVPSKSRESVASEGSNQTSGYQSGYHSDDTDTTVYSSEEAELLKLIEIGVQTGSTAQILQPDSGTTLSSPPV

[18] = biological target: T2, Inhibitor of nuclear factor kappa-B kinase subunit epsilon (Homo sapiens) (UniProt Q14164); assay: Inhibition of IKKepsilon at 1 uM
T2 sequence (whole entry): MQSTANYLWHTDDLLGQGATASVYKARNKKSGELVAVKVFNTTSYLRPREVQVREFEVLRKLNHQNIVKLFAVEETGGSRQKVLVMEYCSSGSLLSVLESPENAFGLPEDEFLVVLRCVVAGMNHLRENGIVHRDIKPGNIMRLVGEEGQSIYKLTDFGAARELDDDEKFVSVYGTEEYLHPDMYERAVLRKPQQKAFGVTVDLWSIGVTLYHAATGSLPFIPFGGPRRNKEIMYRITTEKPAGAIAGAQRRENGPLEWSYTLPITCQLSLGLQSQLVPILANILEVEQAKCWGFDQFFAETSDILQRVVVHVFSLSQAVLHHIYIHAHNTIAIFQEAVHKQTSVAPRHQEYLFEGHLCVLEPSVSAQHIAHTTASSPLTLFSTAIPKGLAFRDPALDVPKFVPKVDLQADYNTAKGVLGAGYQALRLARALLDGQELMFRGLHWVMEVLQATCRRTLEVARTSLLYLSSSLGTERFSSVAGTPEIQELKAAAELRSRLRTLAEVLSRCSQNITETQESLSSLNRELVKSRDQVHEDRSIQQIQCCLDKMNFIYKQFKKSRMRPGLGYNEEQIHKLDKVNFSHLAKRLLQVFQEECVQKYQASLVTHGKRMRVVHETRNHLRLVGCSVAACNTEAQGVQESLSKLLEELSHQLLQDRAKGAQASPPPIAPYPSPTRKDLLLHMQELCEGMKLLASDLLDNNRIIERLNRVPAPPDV

[19] = Antiproliferative activity against human MDA231 cells after 72 hrs by MTT assay; assay type: functional, cell-based; settings: MDA-MB-231, 72 h
Summary of the method: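 MTT read-out on MDA-231 cells. 1×10^3 exponentially growing cells seeded and incubated 24, 48 and 72 h. Medium replaced with 1 mg/mL MTT for 3–4 h at 37 °C.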

Structure (SMILES) | inhibition [1] | inhibition [2] | inhibition [3] | inhibition (MDA-MB-231) | inhibition at 10 µM [4] | inhibition [5] | inhibition [6] | inhibition [7] | inhibition [8] | inhibition [9] | inhibition [10] | inhibition [11] | inhibition [12] | Activity [13] | inhibition [14] | inhibition [15] | inhibition [16] | inhibition [17] | inhibition [18] | IC50 [19]
CC(=O)OC[C@H]1O[C@@H](O[C@H]2[C@H](OC(C)=O)[C@@H](OC(C)=O)[C@H](n3[se]c4ccccc4c3=O)O[C@@H]2COC(C)=O)[C@H](OC(C)=O)[C@@H](OC(C)=O)[C@H]1OC(C)=O | 0% | 63% | 0% | inactive | 50% | 0% | 0% | 0% | 0% | 0% | 0% | 0% | 0% | 50% | 0% | 0% | 0% | 0% | 0% | 
O=C(CCCn1[se]c2ccccc2c1=O)N[C@@H]1O[C@H](CO)[C@@H](O)[C@H](O)[C@H]1O | 0% | 60% | 0% | inactive | 50% | 0% | 0% | 0% | 0% | 0% | 0% | 0% | 0% | 50% | 0% | 0% | 0% | 0% | 0% | 20.4 µM
O=c1c2ccccc2[se]n1-c1ccccc1 [EBSELEN] | 0% | 22% | 0% |  |  | 0% | 0% | 0% | 0% | 0% | 0% | 0% | 0% |  | 0% | 0% | 0% | 0% | 0% | 42.3 µM
CC(=O)OC[C@H]1O[C@@H](NC(=O)CCCn2[se]c3ccccc3c2=O)[C@H](OC(C)=O)[C@@H](OC(C)=O)[C@@H]1OC(C)=O | 0% | 67% | 0% | inactive | 50% | 0% | 0% | 0% | 0% | 0% | 0% | 0% | 0% | 50% | 0% | 0% | 0% | 0% | 0% | 18.9 µM
